Measurements as given in article PMC2834884 (Journal of immunology (Baltimore, Md. : 1950), 2009).
Like-named read-outs stand apart in the source and are kept apart here.

Assays:
monoclonal antibody L317 = experiment: L317 antibody binding to glycolipid/CD1d complexes; conditions: surface plasmon resonance
Procedure, shortened: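 Real-time binding of L317 to glycolipid-loaded CD1d was measured by surface plasmon resonance at 25°C. Kinetic parameters came from fitting specific sensorgrams.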

NK cells = experiment: NK cell trans-activation; type: in vivo, mouse; conditions: 1 μg i.v., 18 h after injection, liver and spleen
Procedure, shortened: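 Glycolipid (DMSO stock diluted in PBS) was given i.v. Liver was perfused via portal vein and mononuclear cells isolated at the 40/60% Percoll interface (900 g, 20 min); splenocytes were dissociated and red cells lysed. Cells were surface-stained at 4°C for 45 min, then permeabilized with Cytofix/Cytoperm for intracellular IFNγ staining and flow cytometry.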

1.2 Vα14i NKT hybridoma = experiment: ERK1/2 phosphorylation in Vα14i NKT hybridoma after glycolipid-pulsed APCs; type: cell-based, mouse; conditions: 1.2 hybridoma; for extent of ERK1/2 phosphorylation: A20-CD1d cells as APCs
Procedure, shortened: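 A20-CD1d cells (10^6/ml) were pulsed 2 h with glycolipid (DMSO stock diluted in PBS), washed cold, and mixed with hybridoma cells at 4:1 on ice, then pelleted and warmed to 37°C for timed intervals. Cells were fixed in 4% PFA, stained for Thy1.2, permeabilized in 90% methanol and stained for ppERK1/2. Flow cytometry was gated on Thy1.2+ cells with t = 0 as negative control. Values are % ppERK+ (glycolipid) minus % ppERK+ (vehicle).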

CD1d = biological target: T1, CD1d (Mus musculus, UniProt P11609); experiment: Decay of glycolipids from CD1d measured by L317 binding; conditions: surface plasmon resonance, 25°C
T1 sequence (P11609 22-305 limits assumed): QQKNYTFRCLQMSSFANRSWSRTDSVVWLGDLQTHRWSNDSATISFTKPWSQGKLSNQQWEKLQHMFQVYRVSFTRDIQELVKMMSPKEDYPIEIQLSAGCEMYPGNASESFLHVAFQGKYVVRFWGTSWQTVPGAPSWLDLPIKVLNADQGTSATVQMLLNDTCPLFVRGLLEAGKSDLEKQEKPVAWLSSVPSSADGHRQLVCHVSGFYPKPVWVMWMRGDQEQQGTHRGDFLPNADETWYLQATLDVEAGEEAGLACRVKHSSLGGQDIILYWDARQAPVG
T1 sequence (P01887 21-119 partner): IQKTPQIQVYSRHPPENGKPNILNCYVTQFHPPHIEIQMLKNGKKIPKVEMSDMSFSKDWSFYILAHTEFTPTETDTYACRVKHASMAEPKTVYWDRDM
Procedure, shortened: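 His-tagged mouse CD1d pulsed overnight with each glycolipid, then captured on Ni-charged NTA sensor chip channels; complexes allowed to decay for varied times before a saturating dose of αGalCer/CD1d-specific mAb L317 was flowed over. Binding was measured by surface plasmon resonance at 25°C and normalized to maximum binding for each antigen.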

Vα14i NKT cells = experiment: Ex vivo activation of Vα14i NKT cells after i.v. glycolipid; type: in vivo, mouse; conditions: 1 μg i.v.; for Vα14i NKT cell activation (percentage producing IFNγ, IL-4 and TNF; CD69 and CD40L expression): two hours after injection
Procedure, shortened: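 Mice received glycolipid i.v. (DMSO stock diluted in PBS, heated 56°C 10 min). Spleens were taken at 2 h, mechanically dissociated, filtered and red cells lysed. Cells were stained with mAbs together with CD1d tetramer in PBS/10% FCS at 4°C for 45 min and analysed by flow cytometry.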

splenic DC = experiment: Phenotype of splenic DC from glycolipid immunized mice; type: in vivo, mouse; conditions: 17.5 h and 44 h after immunization
[1] = biological target: Vα14i/Vβ8.2 TCR of 1.2 Vα14i NKT cell hybridoma (Mus musculus, UniProt A0A0B4J1J9+A0A0G2JG46+A0A140T8N6+P11609); experiment: Equilibrium glycolipid/CD1d tetramer staining of 1.2 hybridoma; type: binding; conditions: glycolipid/CD1d tetramers
[2] = biological target: T2, glycolipid/CD1d complexes on splenic APC (Mus musculus, UniProt P11609); type: in vivo; conditions: 1 μg i.v.
T2 sequence (P11609 22-336): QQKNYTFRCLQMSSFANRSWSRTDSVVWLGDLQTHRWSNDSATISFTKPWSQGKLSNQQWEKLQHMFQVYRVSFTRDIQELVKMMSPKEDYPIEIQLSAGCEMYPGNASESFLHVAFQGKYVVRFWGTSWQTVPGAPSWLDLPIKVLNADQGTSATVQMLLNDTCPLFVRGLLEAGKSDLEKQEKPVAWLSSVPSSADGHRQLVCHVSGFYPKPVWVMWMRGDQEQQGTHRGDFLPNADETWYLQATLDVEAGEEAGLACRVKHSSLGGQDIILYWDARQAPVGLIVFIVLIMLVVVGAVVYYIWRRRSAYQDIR
T2 sequence (P01887 21-119 partner): T1 sequence (P01887 21-119 partner)
Procedure, shortened: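 At set times after i.v. immunization, spleens were collagenase D-digested at 37°C, treated with 5 mM EDTA for 5 min and strained. Cells were split into CD11c-enriched and depleted fractions with anti-CD11c magnetic beads. A dose range of each fraction was cultured with 1.2 hybridoma cells (2 × 10^5/well) without added antigen. Supernatant IL-2 was measured by sandwich ELISA.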

C57BL/6J mice = experiment: Serum cytokine ELISA after i.v. injection of glycolipid; type: in vivo, mouse; conditions: 1 μg i.v.
Procedure, shortened: (§1)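 Glycolipid was dissolved at 100 μg/mL in DMSO, diluted in PBS, heated 56°C 10 min and vortexed. Glycolipid or vehicle was injected i.v. and mice bled at set times. Serum cytokines were quantified by sandwich ELISA with paired capture/detection mAbs.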

CD40−/− mice = experiment: Serum IFNγ in CD40-deficient mice; type: in vivo, mouse; conditions: 1 μg i.v., serum at 6 h and 24 h, versus C57BL/6
Procedure, shortened: as §1

[3] = APC harvested 1.5 h after immunization

| t1/2 (dissociation of glycolipid from CD1d) (CD1d; listed as CD1d/αGalCer) [h] | stability of complexes with CD1d in vivo ([2]; functional bioassay) | SMILES | affinity of L317 for glycolipid bound to CD1d (monoclonal antibody L317) | IFNγ production by NK cells (trans-activation) (NK cells) | extent of ERK1/2 phosphorylation (1.2 Vα14i NKT hybridoma) | ERK1/2 phosphorylation (1.2 Vα14i NKT hybridoma; BMDCs or splenic B cells as APCs) | t1/2 (dissociation of glycolipid from CD1d) (CD1d) [h] | t1/2 (dissociation of glycolipid from CD1d) (CD1d; listed as CD1d/OCH) [h] | CD40L expression on Vα14i NKT cells (Vα14i NKT cells; 2 h after injection, spleen) | Vα14i NKT cell activation (percentage producing IFNγ, IL-4 and TNF; CD69 and CD40L expression) (Vα14i NKT cells) | increased expression of CD80, CD86 and CD1d in splenic DC (splenic DC) | tetramer binding to 1.2 hybridoma cells [1] | IL-2 release by 1.2 hybridoma with APC from immunized mice [2, 3] | IL-2 release by 1.2 hybridoma with APC from immunized mice ([2]; APC harvested 17.5 h and 44 h after immunization) | serum IFNγ level (C57BL/6J mice) | serum IL-4 level (C57BL/6J mice) | IFNγ levels in CD40-deficient mice (CD40−/− mice) |
| --- | --- | --- | --- | --- | --- | --- | --- | --- | --- | --- | --- | --- | --- | --- | --- | --- | --- |
|  |  | CCCCCCCCCCCCCCCCCCCCCCCC(=O)N[C@@H](COC1OC(CO)C(O)C(O)C1O)[C@H](O)[C@H](O)CCCCC (some centres unmarked) [OCH] | weaker | Impaired NK cell trans-activation | indistinguishable | induced fewer 1.2 cells to phosphorylate ERK1/2 than αGalCer | 1.09 | 1.09 ± 0.63 | induced more CD40L than C-glycoside | less potent than αGalCer | to the same extent as αGalCer | barely able to bind | higher production of IL-2 than C-glycoside | considerably reduced compared to αGalCer and C-glycoside | relatively low levels of IFNγ | high levels of IL-4, equivalent to αGalCer |  |
| 5.043 ± 2.207 | much more stable in vivo than OCH | CCCCCCCCCCCCCCCCCCCCCCCCCC(=O)N[C@@H](CO[C@H]1O[C@H](CO)[C@H](O)[C@H](O)[C@H]1O)[C@H](O)[C@H](O)CCCCCCCCCCCCCC [αGalCer, α-galactosyl ceramide] | highest | highest percentage of IFNγ-expressing NK cells | dose-dependent increase in ppERK |  | 5.043 |  |  | highest percentage |  |  | best response |  |  |  | strongly reduced |
